# Laboratory results: ChEMBL document CHEMBL1255499, “Recombinant phenotyping of cytomegalovirus UL97 kinase sequence variants for ganciclovir resistance” (Antimicrob Agents Chemother, 2010)
# Key:
# Human betaherpesvirus 5 [1] = assay: Antiviral activity against Human cytomegalovirus T3099 expressing UL97 kinase H587Y mutant gene infected in human foreskin fibroblast measured 6 days post infection by SEAP reporter gene assay; conditions: Human betaherpesvirus 5, T3099, 144 h
# Human betaherpesvirus 5 [2] = assay: Antiviral activity against Human cytomegalovirus T3259 expressing UL97 kinase C592G mutant gene infected in human foreskin fibroblast measured 6 days post infection by SEAP reporter gene assay; assay type: functional, organism-based; conditions: Human betaherpesvirus 5, T3259, 144 h
# Outline: (§1)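 Ganciclovir SEAP yield reduction. Confluent HFF (2 × 10⁵ cells/well) infected with cell-free virus stock at MOI 0.02. Inoculum removed after 1.5 h and replaced with medium containing serial 2-fold GCV dilutions, top concentration 4 to 32 μM. Supernatant SEAP read by chemiluminescent substrate at day 6. EC₅₀ is the concentration giving 50% SEAP reduction; mean and SD of ≥7 determinations over ≥4 setup dates.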
# Human betaherpesvirus 5 [3] = assay: Antiviral activity against Human cytomegalovirus T3261 harboring Frt motif upstream of UL97 kinase infected in human foreskin fibroblast measured 6 days post infection by SEAP reporter gene assay; conditions: Human betaherpesvirus 5, T3261, 144 h
# Human betaherpesvirus 5 [4] = assay: Antiviral activity against Human cytomegalovirus T3253 expressing UL97 kinase K599R mutant gene infected in human foreskin fibroblast measured 6 days post infection by SEAP reporter gene assay; conditions: Human betaherpesvirus 5, T3253, 144 h
# Human betaherpesvirus 5 [5] = assay: Antiviral activity against Human cytomegalovirus T2258 expressing UL97 kinase C592G mutant gene infected in human foreskin fibroblast measured 6 days post infection by SEAP reporter gene assay; assay type: functional, organism-based; conditions: Human betaherpesvirus 5, T2258, 144 h
# Outline: (§2)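 Confluent HFF (2 × 10⁵ cells/well) infected with cell-free recombinant AD169-derived SEAP-reporter CMV at MOI 0.02 for 1.5 h. Inoculum then replaced with medium holding serial 2-fold ganciclovir dilutions, top concentration 4 to 32 μM. Supernatant SEAP read by chemiluminescent substrate at day 6. EC₅₀ is the concentration giving 50% SEAP reduction, reported as mean and SD of ≥7 determinations over ≥4 setup dates.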
# Human betaherpesvirus 5 [6] = assay: Antiviral activity against Human cytomegalovirus T3146 expressing UL97 kinase K599R mutant gene infected in human foreskin fibroblast measured 6 days post infection by SEAP reporter gene assay; conditions: Human betaherpesvirus 5, T3146, 144 h
# Human betaherpesvirus 5 [7] = assay: Antiviral activity against Human cytomegalovirus T3244 expressing UL97 kinase A588V mutant gene infected in human foreskin fibroblast measured 6 days post infection by SEAP reporter gene assay; conditions: Human betaherpesvirus 5, T3244, 144 h
# Human betaherpesvirus 5 [8] = assay: Antiviral activity against Human cytomegalovirus T3243 expressing UL97 kinase T659I mutant gene infected in human foreskin fibroblast measured 6 days post infection by SEAP reporter gene assay; assay type: functional, organism-based; conditions: Human betaherpesvirus 5, T3243, 144 h; outline: as §1
# Human betaherpesvirus 5 [9] = assay: Antiviral activity against Human cytomegalovirus T3257 expressing UL97 kinase V466M mutant gene infected in human foreskin fibroblast measured 6 days post infection by SEAP reporter gene assay; conditions: Human betaherpesvirus 5, T3257, 144 h
# Human betaherpesvirus 5 [10] = assay: Antiviral activity against Human cytomegalovirus T3242 expressing UL97 kinase A478V mutant gene infected in human foreskin fibroblast measured 6 days post infection by SEAP reporter gene assay; conditions: Human betaherpesvirus 5, T3242, 144 h
# Human betaherpesvirus 5 [11] = assay: Antiviral activity against Human cytomegalovirus T3331 expressing UL97 kinase C603R mutant gene infected in human foreskin fibroblast measured 6 days post infection by SEAP reporter gene assay; assay type: functional, organism-based; conditions: Human betaherpesvirus 5, T3331, 144 h; outline: as §2
# Human betaherpesvirus 5 [12] = assay: Antiviral activity against Human cytomegalovirus T3216 expressing UL97 kinase A588V mutant gene infected in human foreskin fibroblast measured 6 days post infection by SEAP reporter gene assay; conditions: Human betaherpesvirus 5, T3216, 144 h
# Human betaherpesvirus 5 [13] = assay: Antiviral activity against Human cytomegalovirus T2924 expressing UL97 kinase H469Y mutant gene infected in human foreskin fibroblast measured 6 days post infection by SEAP reporter gene assay; assay type: functional, organism-based; conditions: Human betaherpesvirus 5, T2924, 144 h; outline: as §2
# Human betaherpesvirus 5 [14] = assay: Antiviral activity against Human cytomegalovirus T3258 expressing UL97 kinase A594E mutant gene infected in human foreskin fibroblast measured 6 days post infection by SEAP reporter gene assay; conditions: Human betaherpesvirus 5, T3258, 144 h
# Human betaherpesvirus 5 [15] = assay: Antiviral activity against Human cytomegalovirus T3184 expressing UL97 kinase L405P mutant gene infected in human foreskin fibroblast measured 6 days post infection by SEAP reporter gene assay; conditions: Human betaherpesvirus 5, T3184, 144 h
# Human betaherpesvirus 5 [16] = assay: Antiviral activity against Human cytomegalovirus T2233 expressing UL97 kinase H587Y mutant gene infected in human foreskin fibroblast measured 6 days post infection by SEAP reporter gene assay; conditions: Human betaherpesvirus 5, T2233, 144 h
# Human betaherpesvirus 5 [17] = assay: Antiviral activity against Human cytomegalovirus T3326 harboring Frt motif upstream of UL97 kinase N68D L126Q I244V mutant gene infected in human foreskin fibroblast measured 6 days post infection by SEAP reporter gene assay; conditions: Human betaherpesvirus 5, T3326, 144 h
# Human betaherpesvirus 5 [18] = assay: Antiviral activity against Human cytomegalovirus T3130 expressing UL97 kinase V665I mutant gene infected in human foreskin fibroblast measured 6 days post infection by SEAP reporter gene assay; conditions: Human betaherpesvirus 5, T3130, 144 h
# Human betaherpesvirus 5 [19] = assay: Antiviral activity against Human cytomegalovirus T2255 expressing UL97 kinase A594V mutant gene infected in human foreskin fibroblast measured 6 days post infection by SEAP reporter gene assay; assay type: functional, organism-based; conditions: Human betaherpesvirus 5, T2255, 144 h; outline: as §2
# Human betaherpesvirus 5 [20] = assay: Antiviral activity against Human cytomegalovirus T3215 expressing UL97 kinase A478V mutant gene infected in human foreskin fibroblast measured 6 days post infection by SEAP reporter gene assay; conditions: Human betaherpesvirus 5, T3215, 144 h
# Human betaherpesvirus 5 [21] = assay: Antiviral activity against Human cytomegalovirus T3327 expressing UL97 kinase C603S mutant gene infected in human foreskin fibroblast measured 6 days post infection by SEAP reporter gene assay; assay type: functional, organism-based; conditions: Human betaherpesvirus 5, T3327, 144 h; outline: as §2
# Human betaherpesvirus 5 [22] = assay: Antiviral activity against Human cytomegalovirus T3185 harboring Frt motif upstream of UL97 gene and expressing UL97 kinase H587Y mutant gene infected in human foreskin fibroblast measured 6 days post infection by SEAP reporter gene assay; conditions: Human betaherpesvirus 5, T3185, 144 h
# Human betaherpesvirus 5 [23] = assay: Antiviral activity against Human cytomegalovirus T3136 expressing UL97 kinase H469Y mutant gene infected in human foreskin fibroblast measured 6 days post infection by SEAP reporter gene assay; assay type: functional, organism-based; conditions: Human betaherpesvirus 5, T3136, 144 h; outline: as §1
# Human betaherpesvirus 5 [24] = assay: Antiviral activity against Human cytomegalovirus T3135 expressing UL97 kinase H587Y mutant gene infected in human foreskin fibroblast measured 6 days post infection by SEAP reporter gene assay; conditions: Human betaherpesvirus 5, T3135, 144 h
# Human betaherpesvirus 5 [25] = assay: Antiviral activity against Human cytomegalovirus T3329 expressing UL97 kinase C603W mutant gene infected in human foreskin fibroblast measured 6 days post infection by SEAP reporter gene assay; conditions: Human betaherpesvirus 5, T3329, 144 h
# Human betaherpesvirus 5 [26] = assay: Antiviral activity against Human cytomegalovirus T2789 expressing UL97 kinase L405P mutant gene infected in human foreskin fibroblast measured 6 days post infection by SEAP reporter gene assay; conditions: Human betaherpesvirus 5, T2789, 144 h
# Human betaherpesvirus 5 [27] = assay: Antiviral activity against Human cytomegalovirus T3264 expressing UL97 kinase G623S mutant gene infected in human foreskin fibroblast measured 6 days post infection by SEAP reporter gene assay; assay type: functional, organism-based; conditions: Human betaherpesvirus 5, T3264, 144 h; outline: as §1
# Human betaherpesvirus 5 [28] = assay: Antiviral activity against Human cytomegalovirus T3041 expressing UL97 kinase L600I mutant gene infected in human foreskin fibroblast measured 6 days post infection by SEAP reporter gene assay; assay type: functional, organism-based; conditions: Human betaherpesvirus 5, T3041, 144 h; outline: as §2
# Human betaherpesvirus 5 [29] = assay: Antiviral activity against Human cytomegalovirus T3346 expressing UL97 kinase M460T mutant gene infected in human foreskin fibroblast measured 6 days post infection by SEAP reporter gene assay; assay type: functional, organism-based; conditions: Human betaherpesvirus 5, T3346, 144 h; outline: as §2
# Human betaherpesvirus 5 [30] = assay: Antiviral activity against Human cytomegalovirus T2259 expressing UL97 kinase M460V mutant gene infected in human foreskin fibroblast measured 6 days post infection by SEAP reporter gene assay; assay type: functional, organism-based; conditions: Human betaherpesvirus 5, T2259, 144 h; outline: as §2
# Human betaherpesvirus 5 [31] = assay: Antiviral activity against Human cytomegalovirus T3239 expressing UL97 kinase V665I mutant gene infected in human foreskin fibroblast measured 6 days post infection by SEAP reporter gene assay; conditions: Human betaherpesvirus 5, T3239, 144 h
# Human betaherpesvirus 5 [32] = assay: Antiviral activity against Human cytomegalovirus T2211 expressing UL97 kinase H587Y mutant gene infected in human foreskin fibroblast measured 6 days post infection by SEAP reporter gene assay; conditions: Human betaherpesvirus 5, T2211, 144 h
# Human betaherpesvirus 5 [33] = assay: Antiviral activity against Human cytomegalovirus T3240 expressing UL97 kinase N510S mutant gene infected in human foreskin fibroblast measured 6 days post infection by SEAP reporter gene assay; assay type: functional, organism-based; conditions: Human betaherpesvirus 5, T3240, 144 h; outline: as §1
# Human betaherpesvirus 5 [34] = assay: Antiviral activity against Human cytomegalovirus T3252 expressing UL97 kinase A594V mutant gene infected in human foreskin fibroblast measured 6 days post infection by SEAP reporter gene assay; assay type: functional, organism-based; conditions: Human betaherpesvirus 5, T3252, 144 h; outline: as §2
structure (smiles),measurement,setting,value
Nc1nc2c(ncn2COC(CO)CO)c(=O)[nH]1 [GANCICLOVIR],EC50,Human betaherpesvirus 5 [1],1020 nM
same,EC50,Human betaherpesvirus 5 [2],3000 nM
same,EC50,Human betaherpesvirus 5 [3],990 nM
same,EC50,Human betaherpesvirus 5 [4],1230 nM
same,EC50,Human betaherpesvirus 5 [5],3.36 µM
same,EC50,Human betaherpesvirus 5 [6],940 nM
same,EC50,Human betaherpesvirus 5 [7],990 nM
same,EC50,Human betaherpesvirus 5 [8],1260 nM
same,EC50,Human betaherpesvirus 5 [9],1240 nM
same,EC50,Human betaherpesvirus 5 [10],770 nM
same,EC50,Human betaherpesvirus 5 [11],8.18 µM
same,EC50,Human betaherpesvirus 5 [12],1230 nM
same,EC50,Human betaherpesvirus 5 [13],1330 nM
same,EC50,Human betaherpesvirus 5 [14],2980 nM
same,EC50,Human betaherpesvirus 5 [15],2760 nM
same,EC50,Human betaherpesvirus 5 [16],1110 nM
same,EC50,Human betaherpesvirus 5 [17],1090 nM
same,EC50,Human betaherpesvirus 5 [18],1220 nM
same,EC50,Human betaherpesvirus 5 [19],9.24 µM
same,EC50,Human betaherpesvirus 5 [20],950 nM
same,EC50,Human betaherpesvirus 5 [21],1850 nM
same,EC50,Human betaherpesvirus 5 [22],960 nM
same,EC50,Human betaherpesvirus 5 [23],1050 nM
same,EC50,Human betaherpesvirus 5 [24],1000 nM
same,EC50,Human betaherpesvirus 5 [25],7.81 µM
same,EC50,Human betaherpesvirus 5 [26],3.02 µM
same,EC50,Human betaherpesvirus 5 [27],1130 nM
same,EC50,Human betaherpesvirus 5 [28],1500 nM
same,EC50,Human betaherpesvirus 5 [29],9.24 µM
same,EC50,Human betaherpesvirus 5 [30],8.52 µM
same,EC50,Human betaherpesvirus 5 [31],1060 nM
same,EC50,Human betaherpesvirus 5 [32],1100 nM
same,EC50,Human betaherpesvirus 5 [33],1140 nM
same,EC50,Human betaherpesvirus 5 [34],8.48 µM
